# Reference: ChEMBL document CHEMBL1287651, “Synthesis and in vitro antibacterial activity of fluoroquinolone derivatives containing 3-(N'-alkoxycarbamimidoyl)-4-(alkoxyimino) pyrrolidines” (2010)
# Tests used:
# Type in all cases: functional
# Staphylococcus aureus [1] = assay: Antibacterial activity against Staphylococcus aureus ATCC […] after 18 to 24 hrs by twofold serial dilution method
# Procedure, shortened: (§1)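 MIC determined by the standard twofold serial dilution method on agar media, screening against Gram-positive and Gram-negative strains. Levofloxacin and gemifloxacin were run alongside as reference drugs.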
# Staphylococcus aureus [2] = assay: Antibacterial activity against methicillin-resistant Staphylococcus aureus 08-1 after 18 to 24 hrs by twofold serial dilution method
# Procedure, shortened: (§2)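 Standard twofold serial agar dilution method on agar media for MIC determination. Screened against representative Gram-positive and Gram-negative strains. Levofloxacin and GMFX served as control drugs.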
# Staphylococcus aureus [3] = assay: Antibacterial activity against methicillin-sensitive Staphylococcus aureus 08-2 after 18 to 24 hrs by twofold serial dilution method; procedure, shortened: as §2
# [4] = tested on: Staphylococcus epidermidis; assay: Antibacterial activity against methicillin-resistant Staphylococcus epidermidis 09-2 after 18 to 24 hrs by twofold serial dilution method; procedure, shortened: as §2
# [5] = tested on: Staphylococcus epidermidis; assay: Antibacterial activity against methicillin-resistant Staphylococcus epidermidis 09-3 after 18 to 24 hrs by twofold serial dilution method; procedure, shortened: as §2
# [6] = tested on: Staphylococcus epidermidis; assay: Antibacterial activity against methicillin-resistant Staphylococcus epidermidis 09-4 after 18 to 24 hrs by twofold serial dilution method; procedure, shortened: as §2
# [7] = tested on: Staphylococcus epidermidis; assay: Antibacterial activity against methicillin-sensitive Staphylococcus epidermidis 09-3 after 18 to 24 hrs by twofold serial dilution method; procedure, shortened: as §2
# [8] = tested on: Staphylococcus epidermidis; assay: Antibacterial activity against methicillin-sensitive Staphylococcus epidermidis 09-6 after 18 to 24 hrs by twofold serial dilution method; procedure, shortened: as §2
# Streptococcus pneumoniae [9] = assay: Antibacterial activity against Streptococcus pneumoniae 08-2 after 18 to 24 hrs by twofold serial dilution method; procedure, shortened: as §1
# Streptococcus pneumoniae [10] = assay: Antibacterial activity against Streptococcus pneumoniae 08-4 after 18 to 24 hrs by twofold serial dilution method; procedure, shortened: as §1
# Enterococcus faecium [11] = assay: Antibacterial activity against Enterococcus faecium 08-2 after 18 to 24 hrs by twofold serial dilution method; procedure, shortened: as §1
# Enterococcus faecium [12] = assay: Antibacterial activity against Enterococcus faecium 08-7 after 18 to 24 hrs by twofold serial dilution method; procedure, shortened: as §1
# Enterococcus faecalis [13] = assay: Antibacterial activity against Enterococcus faecalis 08-10 after 18 to 24 hrs by twofold serial dilution method; procedure, shortened: as §1
# Enterococcus faecalis [14] = assay: Antibacterial activity against Enterococcus faecalis 08-12 after 18 to 24 hrs by twofold serial dilution method; procedure, shortened: as §1
# Escherichia coli [15] = assay: Antibacterial activity against Escherichia coli ATCC 25922 after 18 to 24 hrs by twofold serial dilution method; procedure, shortened: as §1
# Escherichia coli [16] = assay: Antibacterial activity against Escherichia coli 08-21 after 18 to 24 hrs by twofold serial dilution method; procedure, shortened: as §1
# Escherichia coli [17] = assay: Antibacterial activity against Escherichia coli 08-22 after 18 to 24 hrs by twofold serial dilution method; procedure, shortened: as §1
# Klebsiella pneumoniae [18] = assay: Antibacterial activity against Klebsiella pneumoniae 09-21 after 18 to 24 hrs by twofold serial dilution method; procedure, shortened: as §1
# Klebsiella pneumoniae [19] = assay: Antibacterial activity against Klebsiella pneumoniae 09-22 after 18 to 24 hrs by twofold serial dilution method; procedure, shortened: as §1
# Klebsiella pneumoniae [20] = assay: Antibacterial activity against Klebsiella pneumoniae 09-23 after 18 to 24 hrs by twofold serial dilution method; procedure, shortened: as §1
# Pseudomonas aeruginosa [21] = assay: Antibacterial activity against Pseudomonas aeruginosa ATCC 27853 after 18 to 24 hrs by twofold serial dilution method; procedure, shortened: as §1
# Pseudomonas aeruginosa [22] = assay: Antibacterial activity against Pseudomonas aeruginosa 09-32 after 18 to 24 hrs by twofold serial dilution method; procedure, shortened: as §1
# Pseudomonas aeruginosa [23] = assay: Antibacterial activity against Pseudomonas aeruginosa 09-33 after 18 to 24 hrs by twofold serial dilution method; procedure, shortened: as §1
# Pseudomonas aeruginosa [24] = assay: Antibacterial activity against Pseudomonas aeruginosa 09-34 after 18 to 24 hrs by twofold serial dilution method; procedure, shortened: as §1
# Pseudomonas aeruginosa [25] = assay: Antibacterial activity against Pseudomonas aeruginosa 09-35 after 18 to 24 hrs by twofold serial dilution method; procedure, shortened: as §1
Compound,MIC (Staphylococcus aureus [1]),MIC (Staphylococcus aureus [2]),MIC (Staphylococcus aureus [3]),MIC [4],MIC [5],MIC [6],MIC [7],MIC [8],MIC (Streptococcus pneumoniae [9]),MIC (Streptococcus pneumoniae [10]),MIC (Enterococcus faecium [11]),MIC (Enterococcus faecium [12]),MIC (Enterococcus faecalis [13]),MIC (Enterococcus faecalis [14]),MIC (Escherichia coli [15]),MIC (Escherichia coli [16]),MIC (Escherichia coli [17]),MIC (Klebsiella pneumoniae [18]),MIC (Klebsiella pneumoniae [19]),MIC (Klebsiella pneumoniae [20]),also measured
CO/N=C1\CN(c2nc3c(cc2F)c(=O)c(C(=O)O)cn3-c2ccc(F)cc2F)CC1/C(N)=N\OC (stereo not given),0.5 µg/mL,0.25 µg/mL,0.25 µg/mL,0.5 µg/mL,0.25 µg/mL,0.25 µg/mL,0.5 µg/mL,0.25 µg/mL,16 µg/mL,0.25 µg/mL,> 128 µg/mL,> 128 µg/mL,> 128 µg/mL,> 128 µg/mL,128 µg/mL,> 128 µg/mL,> 128 µg/mL,> 128 µg/mL,1 µg/mL,> 128 µg/mL,MIC (Pseudomonas aeruginosa [21]): 128 µg/mL; MIC (Pseudomonas aeruginosa [22]): 128 µg/mL; MIC (Pseudomonas aeruginosa [23]): > 128 µg/mL; MIC (Pseudomonas aeruginosa [24]): > 128 µg/mL; MIC (Pseudomonas aeruginosa [25]): 128 µg/mL
CCO/N=C1\CN(c2c(F)cc3c(=O)c(C(=O)O)cn(C4CC4)c3c2OC(F)F)CC1/C(N)=N\O (stereo not given),0.5 µg/mL,0.25 µg/mL,1 µg/mL,1 µg/mL,1 µg/mL,1 µg/mL,1 µg/mL,0.25 µg/mL,8 µg/mL,8 µg/mL,> 128 µg/mL,> 128 µg/mL,> 128 µg/mL,> 128 µg/mL,128 µg/mL,> 128 µg/mL,> 128 µg/mL,> 128 µg/mL,8 µg/mL,> 128 µg/mL,MIC (Pseudomonas aeruginosa [21]): 128 µg/mL; MIC (Pseudomonas aeruginosa [22]): 128 µg/mL; MIC (Pseudomonas aeruginosa [23]): > 128 µg/mL; MIC (Pseudomonas aeruginosa [24]): > 128 µg/mL; MIC (Pseudomonas aeruginosa [25]): 128 µg/mL
CCO/N=C1\CN(c2c(F)cc3c(=O)c(C(=O)O)cn(C4CC4)c3c2OC(F)F)CC1/C(N)=N\OCC (stereo not given),1 µg/mL,2 µg/mL,64 µg/mL,64 µg/mL,64 µg/mL,> 128 µg/mL,> 128 µg/mL,> 128 µg/mL,> 128 µg/mL,> 128 µg/mL,> 128 µg/mL,> 128 µg/mL,> 128 µg/mL,64 µg/mL,128 µg/mL,> 128 µg/mL,> 128 µg/mL,> 128 µg/mL,64 µg/mL,> 128 µg/mL,MIC (Pseudomonas aeruginosa [21]): 128 µg/mL; MIC (Pseudomonas aeruginosa [22]): > 128 µg/mL; MIC (Pseudomonas aeruginosa [23]): > 128 µg/mL; MIC (Pseudomonas aeruginosa [24]): > 128 µg/mL; MIC (Pseudomonas aeruginosa [25]): > 128 µg/mL
CCO/N=C1\CN(c2c(F)cc3c(=O)c(C(=O)O)cn(C4CC4)c3c2OC)CC1/C(N)=N\O (stereo not given),0.25 µg/mL,0.25 µg/mL,0.25 µg/mL,0.5 µg/mL,0.25 µg/mL,0.5 µg/mL,0.25 µg/mL,0.25 µg/mL,1 µg/mL,1 µg/mL,> 128 µg/mL,> 128 µg/mL,> 128 µg/mL,> 128 µg/mL,128 µg/mL,> 128 µg/mL,> 128 µg/mL,> 128 µg/mL,4 µg/mL,> 128 µg/mL,MIC (Pseudomonas aeruginosa [21]): 32 µg/mL; MIC (Pseudomonas aeruginosa [22]): 64 µg/mL; MIC (Pseudomonas aeruginosa [23]): > 128 µg/mL; MIC (Pseudomonas aeruginosa [24]): > 128 µg/mL; MIC (Pseudomonas aeruginosa [25]): 64 µg/mL
CCO/N=C1\CN(c2nc3c(cc2F)c(=O)c(C(=O)O)cn3C2CC2)CC1/C(N)=N\OCC (stereo not given),2 µg/mL,> 128 µg/mL,8 µg/mL,8 µg/mL,8 µg/mL,32 µg/mL,> 128 µg/mL,> 128 µg/mL,> 128 µg/mL,> 128 µg/mL,> 128 µg/mL,> 128 µg/mL,> 128 µg/mL,> 128 µg/mL,128 µg/mL,> 128 µg/mL,> 128 µg/mL,> 128 µg/mL,128 µg/mL,> 128 µg/mL,MIC (Pseudomonas aeruginosa [21]): 128 µg/mL; MIC (Pseudomonas aeruginosa [22]): > 128 µg/mL; MIC (Pseudomonas aeruginosa [23]): > 128 µg/mL; MIC (Pseudomonas aeruginosa [24]): > 128 µg/mL; MIC (Pseudomonas aeruginosa [25]): > 128 µg/mL
CCO/N=C1\CN(c2c(F)cc3c(=O)c(C(=O)O)cn(C4CC4)c3c2OC(F)F)CC1/C(N)=N\OC (stereo not given),0.125 µg/mL,0.25 µg/mL,0.25 µg/mL,64 µg/mL,0.25 µg/mL,0.25 µg/mL,0.125 µg/mL,0.25 µg/mL,64 µg/mL,64 µg/mL,64 µg/mL,64 µg/mL,32 µg/mL,32 µg/mL,16 µg/mL,64 µg/mL,64 µg/mL,32 µg/mL,32 µg/mL,32 µg/mL,MIC (Pseudomonas aeruginosa [21]): 8 µg/mL; MIC (Pseudomonas aeruginosa [22]): 64 µg/mL; MIC (Pseudomonas aeruginosa [23]): 64 µg/mL; MIC (Pseudomonas aeruginosa [24]): 64 µg/mL; MIC (Pseudomonas aeruginosa [25]): 64 µg/mL
